Calls of active or inactive are those of the source. The rule behind the calls is not given here.
Experiments:
[1] = Inhibition of glucose-induced insulin secretion in rat pancreatic islets assessed as residual insulin release level at 10 uM preincubated for 30 mins measured after 90 mins radioimmunology analysis; type: functional
Method in brief: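 Batches of 10 rat islets preincubated 30 min at 37 °C in bicarbonate salt medium with 2.8 mM glucose and 0.5% albumin, gassed O2/CO2 (95/5). Then incubated 90 min at 37 °C with 16.7 mM glucose plus drug. Insulin measured by radioimmunoassay against a rat insulin standard and expressed as % of drug-free 16.7 mM glucose control. Mean ± SEM (n).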

Thoracic aorta [2] = experiment: Myorelaxant activity in endothelium-free rat thoracic aorta assessed as inhibition of 30 mM of KCl-induced contraction; type: functional, tissue-based
Method in brief: (§1)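 Transverse thoracic aorta rings (3–4 mm), cleaned of fat and connective tissue and equilibrated 60 min, recorded isometrically by force transducer. Contraction induced with 30 or 80 mM KCl. After tension stabilized, drug added cumulatively up to maximal relaxation or 300 µM. Glibenclamide at 1 or 10 µM present throughout where stated. EC50 is the concentration giving 50% inhibition of the KCl plateau, from concentration-response curves. Mean ± SEM (n).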

Thoracic aorta [3] = experiment: Myorelaxant activity in endothelium-free rat thoracic aorta assessed as inhibition of 30 mM of KCl-induced contraction in presence of 1 uM of KATP channel blocker glibenclamide; type: functional, tissue-based; method in brief: as §1
Thoracic aorta [4] = experiment: Myorelaxant activity in endothelium-free rat thoracic aorta assessed as inhibition of 30 mM of KCl-induced contraction in presence of 10 uM of KATP channel blocker glibenclamide; type: functional, tissue-based; method in brief: as §1
Thoracic aorta [5] = experiment: Myorelaxant activity in endothelium-free rat thoracic aorta assessed as inhibition of 80 mM of KCl-induced contraction; type: functional, tissue-based; method in brief: as §1
Thoracic aorta [6] = experiment: Effect on 86Rb fractional flow rate in endothelium-free rat thoracic aorta at 25 to 100 uM; type: functional, tissue-based
Method in brief: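 Prelabelled 86Rb (42K substitute) efflux: pairs of 2 mm aortic rings preincubated 30 min at 37 °C in bicarbonate salt solution gassed O2/CO2 (95/5), loaded 60 min with 86Rb, washed, then perifused at 1.0 mL/min with 30 mM K+ medium throughout. Effluent collected per min from 31st to 90th min. Fractional outflow rate (% of instantaneous ring content per min) from scintillation counts.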

Thoracic aorta [7] = experiment: Inhibition of 80 mM of KCl-induced Ca2+ outflow in endothelium-free rat thoracic aorta assessed 45Ca outflow per min at 30 uM (reference value: 6.06 +/- 0.36%); type: functional; set-up: scale not given: the % may be the effect or the level left
Thoracic aorta [8] = experiment: Ratio of EC50 for myorelaxant activity in endothelium-free rat thoracic aorta presence of 1 uM of KATP channel blocker glibenclamide to EC50 for myorelaxant activity in endothelium-free rat thoracic aorta absence of KATP channel blocker glibenclamide; type: functional; method in brief: as §1
Thoracic aorta [9] = experiment: Ratio of EC50 for myorelaxant activity in endothelium-free rat thoracic aorta presence of 10 uM of KATP channel blocker glibenclamide to EC50 for myorelaxant activity in endothelium-free rat thoracic aorta absence of KATP channel blocker glibenclamide; type: functional; method in brief: as §1

With CCS(=O)(=O)Nc1ccc2c(c1)C(NC(=S)Nc1ccc(C#N)cc1)CC(C)(C)O2 (centres undefined) the Activity [1] was 57.9% and the EC50 (Thoracic aorta [2]) was 12 µM.

For COc1ccc(CCN(C)CCCC(C#N)(c2ccc(OC)c(OC)c2)C(C)C)cc1OC (centres undefined) [VERAPAMIL], the EC50 (Thoracic aorta [2]) was 0.031 µM, the inhibition (Thoracic aorta [2]) was “Dose-dependent effect” and the EC50 (Thoracic aorta [3]) was 0.038 µM. It also gave an EC50 (Thoracic aorta [4]) of 0.035 µM and an EC50 (Thoracic aorta [5]) of 0.052 µM.

CCS(=O)(=O)Nc1ccc2c(c1)C(NC(=S)Nc1cccc(C#N)c1)CC(C)(C)O2 (centres undefined) showed an Activity [1] of 64.7% and an EC50 (Thoracic aorta [2]) of 12.1 µM.

In the case of CC1(C)CC(NC(=S)Nc2cccc(C#N)c2)c2cc(NS(C)(=O)=O)ccc2O1 (centres undefined), the Activity [1] is reported as 91.7% and the EC50 (Thoracic aorta [2]) is reported as 9.8 µM.

CCS(=O)(=O)Nc1ccc2c(c1)C(NC(=O)Nc1ccc(C#N)cc1)CC(C)(C)O2 (centres undefined) showed an Activity [1] of 73.6% and an EC50 (Thoracic aorta [2]) of 11.8 µM.

With CCS(=O)(=O)Nc1ccc2c(c1)C(NC(=O)Nc1cccc(C#N)c1)CC(C)(C)O2 (centres undefined) the Activity [1] was 75.6% and the EC50 (Thoracic aorta [2]) was 9.5 µM.

With CC1(C)CC(NC(=O)Nc2cccc(Cl)c2)c2cc(NS(C)(=O)=O)ccc2O1 (centres undefined) the Activity [1] was 94.5% and the EC50 (Thoracic aorta [2]) was 15.2 µM.

With CC1(C)CC(NC(=S)Nc2cccc(Cl)c2)c2cc(NS(C)(=O)=O)ccc2O1 (centres undefined) the Activity [1] was 69.2%, the EC50 (Thoracic aorta [2]) was 9.8 µM and the inhibition (Thoracic aorta [2]) was “Dose-dependent effect”. For the same compound, the EC50 (Thoracic aorta [3]) was 16.6 µM, the EC50 (Thoracic aorta [4]) was 15.7 µM and the EC50 (Thoracic aorta [5]) was 16.8 µM. The Activity (Thoracic aorta [6]) was “inactive” and the Activity (Thoracic aorta [7]) was 3.68%.

Compound CCS(=O)(=O)Nc1ccc2c(c1)C(NC(=S)Nc1cccc(Cl)c1)CC(C)(C)O2 (centres undefined) has an Activity [1] of 54.3% and an EC50 (Thoracic aorta [2]) of 9.8 µM.

CCS(=O)(=O)Nc1ccc2c(c1)C(NC(=O)Nc1ccc(Cl)cc1)CC(C)(C)O2 (centres undefined) showed an Activity [1] of 78.1% and an EC50 (Thoracic aorta [2]) greater than 10 µM.

Work on CC1(C)Oc2ccc(C#N)cc2C(N2CCCC2=O)C1O (racemic) [CROMAKALIM] yielded an Activity [1] of 94.4%, an EC50 (Thoracic aorta [2]) of 0.13 µM and an EC50 (Thoracic aorta [3]) of 2.5 µM. For the same compound, the inhibition (Thoracic aorta [3]) was “Dose-dependent effect”, the EC50 (Thoracic aorta [4]) was 28.8 µM and the inhibition (Thoracic aorta [4]) was “Dose-dependent effect”. The EC50 (Thoracic aorta [5]) was 138 µM, the “Ratio EC50” value (Thoracic aorta [8]) was 10 and the “Ratio EC50” value (Thoracic aorta [9]) was 130.

For CC1(C)CC(NC(=O)Nc2ccc(Cl)cc2)c2cc(NS(C)(=O)=O)ccc2O1 (centres undefined), the Activity [1] was 88.5% and the EC50 (Thoracic aorta [2]) was greater than 30 µM.

CC1(C)CC(NC(=S)Nc2ccc(C#N)cc2)c2cc(NS(C)(=O)=O)ccc2O1 (centres undefined) gave an Activity [1] of 81.7% and an EC50 (Thoracic aorta [2]) of 11.6 µM.

Work on CC1(C)CC(NC(=O)Nc2cccc(C#N)c2)c2cc(NS(C)(=O)=O)ccc2O1 (centres undefined) yielded an Activity [1] of 84.4% and an EC50 (Thoracic aorta [2]) of 9.3 µM.

With CC1=Nc2ccc(Cl)cc2S(=O)(=O)N1 [DIAZOXIDE] the Activity [1] was 80.8%, the EC50 (Thoracic aorta [2]) was 26.1 µM and the inhibition (Thoracic aorta [3]) was “Dose-dependent effect”. The inhibition (Thoracic aorta [4]) was “Dose-dependent effect”, the EC50 (Thoracic aorta [5]) was greater than 300 µM and the “Ratio EC50” value (Thoracic aorta [8]) was 4.4. The “Ratio EC50” value (Thoracic aorta [9]) was 8.

CCS(=O)(=O)Nc1ccc2c(c1)C(NC(=O)Nc1cccc(Cl)c1)CC(C)(C)O2 (centres undefined) showed an Activity [1] of 72.1% and an EC50 (Thoracic aorta [2]) of 17.2 µM.

In the case of CC1(C)CC(NC(=O)Nc2ccc(C#N)cc2)c2cc(NS(C)(=O)=O)ccc2O1 (centres undefined), the Activity [1] is reported as 81.6% and the EC50 (Thoracic aorta [2]) is reported as 19.8 µM.

With CCS(=O)(=O)Nc1ccc2c(c1)C(NC(=S)Nc1ccc(Cl)cc1)CC(C)(C)O2 (centres undefined) the Activity [1] was 49.1% and the EC50 (Thoracic aorta [2]) was 5.1 µM.

Work on CC1(C)CC(NC(=S)Nc2ccc(Cl)cc2)c2cc(NS(C)(=O)=O)ccc2O1 (centres undefined) yielded an Activity [1] of 63.9% and an EC50 (Thoracic aorta [2]) of 11.6 µM.
